According to ChEMBL document CHEMBL1649560, “Beta-lactamase-mediated beta-lactam resistance in Campylobacter species: prevalence of Cj0299 (bla OXA-61) and evidence for a novel beta-Lactamase in C. jejuni” (2009):

Tests used:
Assay type in all cases: functional
[1] = test system: Campylobacter jejuni; assay: Antibacterial activity against bla gene-positive and nitrocefin reaction-negative beta-lactamase harboring Campylobacter jejuni isolate P1698 by NCCLS agar doubling dilution method in presence of Tazobactam
In short: (§1)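 MICs of β-lactams by agar doubling dilution following the NCCLS (CLSI) Campylobacter Working Group procedure, with C. jejuni NCTC 11168 and C. coli NCTC 11366 as controls. Isolates were from UK poultry flocks. β-Lactamase status was set by Cj0299 PCR (281-bp amplimer) and by a nitrocefin colour change of sonicated lysate within 5 min, or within 30 min on repeat.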

[2] = test system: Campylobacter jejuni; assay: Antibacterial activity against bla gene-positive and nitrocefin reaction-negative beta-lactamase harboring Campylobacter jejuni isolate P1699 by NCCLS agar doubling dilution method in presence of Tazobactam; in short: as §1
[3] = test system: Campylobacter jejuni; assay: Antibacterial activity against bla gene-positive and nitrocefin reaction-positive beta-lactamase harboring Campylobacter jejuni isolate P316 by NCCLS agar doubling dilution method in presence of Tazobactam
In short: (§2)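 MICs by agar doubling dilution per the NCCLS (now CLSI) Campylobacter Working Group method. Isolates came from UK chicken flocks (feces, ceca or farm environment), 2000–2006. C. jejuni NCTC 11168 and C. coli NCTC 11366 served as control strains. The ampicillin resistance cutoff was 8 μg/ml; BSAC/CLSI Enterobacteriaceae guidelines were used for other agents.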

[4] = test system: Campylobacter jejuni; assay: Antibacterial activity against Campylobacter jejuni by NCCLS agar doubling dilution method in presence of Tazobactam; in short: as §1
[5] = test system: Campylobacter jejuni; assay: Antibacterial activity against bla gene-positive and nitrocefin reaction-positive beta-lactamase harboring Campylobacter jejuni isolate P1650 by NCCLS agar doubling dilution method in presence of Tazobactam; in short: as §2
[6] = test system: Campylobacter coli; assay: Antibacterial activity against Campylobacter coli by NCCLS agar doubling dilution method
In short: (§3)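 MICs by agar doubling dilution following the NCCLS (CLSI) Campylobacter Working Group procedure, applied to ampicillin- and amoxicillin-resistant isolates from UK chicken flocks (2000–2006). C. jejuni NCTC 11168 and C. coli NCTC 11366 served as control strains. Resistance was called at an ampicillin cutoff of 8 μg/ml. Other agents were judged against Enterobacteriaceae guidelines (BSAC, CLSI).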

[7] = test system: Campylobacter jejuni; assay: Antibacterial activity against bla gene-positive and nitrocefin reaction-negative beta-lactamase harboring Campylobacter jejuni isolate NCTC 11168 by NCCLS agar doubling dilution method in presence of Tazobactam; in short: as §1
[8] = test system: Campylobacter coli; assay: Antibacterial activity against bla gene-positive and nitrocefin reaction-positive beta-lactamase harboring Campylobacter coli isolate P321 by NCCLS agar doubling dilution method in presence of Tazobactam; in short: as §1
[9] = test system: Campylobacter jejuni; assay: Antibacterial activity against Campylobacter jejuni isolate P1093 harboring blaOXA-61::cat gene by NCCLS agar doubling dilution method in presence of Tazobactam
In short: (§4)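 Agar doubling dilution MICs (NCCLS/CLSI Campylobacter Working Group method) against Cj0299-inactivated mutants. Mutants were made by transforming the C. jejuni isolate with pCI and selecting on Mueller-Hinton agar with 10 μg/ml chloramphenicol for 3–5 days. Chromosomal insertion was confirmed by PCR with Cj0299 and cat primers.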

[10] = test system: Campylobacter jejuni; assay: Antibacterial activity against Campylobacter jejuni isolate P270 harboring blaOXA-61::cat gene by NCCLS agar doubling dilution method in presence of Tazobactam
[11] = test system: Campylobacter jejuni; assay: Antibacterial activity against bla gene-positive and nitrocefin reaction-positive beta-lactamase harboring Campylobacter jejuni isolate P1730 by NCCLS agar doubling dilution method in presence of Tazobactam; in short: as §2
[12] = test system: Campylobacter coli; assay: Antibacterial activity against bla gene-positive and nitrocefin reaction-positive beta-lactamase harboring Campylobacter coli isolate P1826 by NCCLS agar doubling dilution method in presence of Tazobactam; in short: as §1
[13] = test system: Campylobacter jejuni; assay: Antibacterial activity against bla gene-negative and nitrocefin reaction-negative beta-lactamase harboring Campylobacter jejuni isolate P850 by NCCLS agar doubling dilution method in presence of Tazobactam; in short: as §1
[14] = test system: Campylobacter jejuni; assay: Antibacterial activity against Campylobacter jejuni by NCCLS agar doubling dilution method; in short: as §3
[15] = test system: Campylobacter jejuni; assay: Antibacterial activity against bla gene-positive and nitrocefin reaction-positive beta-lactamase harboring Campylobacter jejuni isolate P285 by NCCLS agar doubling dilution method in presence of Tazobactam; in short: as §2
[16] = test system: Campylobacter jejuni; assay: Antibacterial activity against bla gene-negative and nitrocefin reaction-positive beta-lactamase harboring Campylobacter jejuni isolate P843 by NCCLS agar doubling dilution method in presence of Tazobactam; in short: as §1
[17] = test system: Campylobacter jejuni; assay: Antibacterial activity against bla gene-positive and nitrocefin reaction-positive beta-lactamase harboring Campylobacter jejuni isolate P1618 by NCCLS agar doubling dilution method in presence of Tazobactam; in short: as §1
[18] = test system: Campylobacter jejuni; assay: Antibacterial activity against bla gene-positive and nitrocefin reaction-positive beta-lactamase harboring Campylobacter jejuni isolate P338 by NCCLS agar doubling dilution method in presence of Tazobactam; in short: as §2
[19] = test system: Campylobacter jejuni; assay: Antibacterial activity against bla gene-negative and nitrocefin reaction-negative beta-lactamase harboring Campylobacter jejuni isolate P835 by NCCLS agar doubling dilution method in presence of Tazobactam; in short: as §1
[20] = test system: Campylobacter jejuni; assay: Antibacterial activity against bla gene-positive and nitrocefin reaction-positive beta-lactamase harboring Campylobacter jejuni isolate P286 by NCCLS agar doubling dilution method in presence of Tazobactam; in short: as §2
[21] = test system: Campylobacter jejuni; assay: Antibacterial activity against Campylobacter jejuni isolate P338 harboring blaOXA-61::cat gene by NCCLS agar doubling dilution method in presence of Tazobactam; in short: as §4
[22] = test system: Campylobacter jejuni; assay: Antibacterial activity against bla gene-positive and nitrocefin reaction-positive beta-lactamase harboring Campylobacter jejuni isolate P790 by NCCLS agar doubling dilution method in presence of Tazobactam; in short: as §2
[23] = test system: Campylobacter jejuni; assay: Antibacterial activity against bla gene-negative and nitrocefin reaction-negative beta-lactamase harboring Campylobacter jejuni isolate P1962 by NCCLS agar doubling dilution method in presence of Tazobactam; in short: as §1
[24] = test system: Campylobacter jejuni; assay: Antibacterial activity against bla gene-positive and nitrocefin reaction-positive beta-lactamase harboring Campylobacter jejuni isolate P1093 by NCCLS agar doubling dilution method in presence of Tazobactam; in short: as §1
[25] = test system: Campylobacter coli; assay: Antibacterial activity against bla-positive and beta-lactamase-weakly positive Campylobacter coli isolate P1627 by NCCLS agar doubling dilution method in presence of Tazobactam; in short: as §2
[26] = test system: Campylobacter jejuni; assay: Antibacterial activity against bla gene-negative and nitrocefin reaction-positive beta-lactamase harboring Campylobacter jejuni isolate P854 by NCCLS agar doubling dilution method in presence of Tazobactam; in short: as §1
[27] = test system: Campylobacter coli; assay: Antibacterial activity against Campylobacter coli by NCCLS agar doubling dilution method in presence of Tazobactam; in short: as §1
[28] = test system: Campylobacter jejuni; assay: Antibacterial activity against bla gene-negative and nitrocefin reaction-negative beta-lactamase harboring Campylobacter jejuni isolate P850 by NCCLS agar doubling dilution method; in short: as §1
[29] = test system: Campylobacter jejuni; assay: Antibacterial activity against bla gene-positive and nitrocefin reaction-negative beta-lactamase harboring Campylobacter jejuni NCTC 11168 by NCCLS agar doubling dilution method; in short: as §1
[30] = test system: Campylobacter jejuni; assay: Antibacterial activity against bla gene-positive and nitrocefin reaction-positive beta-lactamase harboring Campylobacter jejuni isolate P1093 by NCCLS agar doubling dilution method; in short: as §1
[31] = test system: Campylobacter jejuni; assay: Antibacterial activity against Campylobacter jejuni isolate P1093 harboring blaOXA-61::cat gene by NCCLS agar doubling dilution method; in short: as §4
[32] = test system: Campylobacter jejuni; assay: Antibacterial activity against Campylobacter jejuni isolate P338 harboring blaOXA-61::cat gene by NCCLS agar doubling dilution method; in short: as §4
[33] = test system: Campylobacter jejuni; assay: Antibacterial activity against bla gene-positive and nitrocefin reaction-positive beta-lactamase harboring Campylobacter jejuni isolate P316 by NCCLS agar doubling dilution method; in short: as §2
[34] = test system: Campylobacter jejuni; assay: Antibacterial activity against bla gene-positive and nitrocefin reaction-positive beta-lactamase harboring Campylobacter jejuni isolate P1650 by NCCLS agar doubling dilution method; in short: as §1
[35] = test system: Campylobacter jejuni; assay: Antibacterial activity against Campylobacter jejuni assessed as resistant isolates by NCCLS agar doubling dilution method
In short: (§5)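 MICs by agar doubling dilution following the NCCLS (CLSI) Campylobacter Working Group procedure, with C. jejuni NCTC 11168 and C. coli NCTC 11366 as controls. Isolates came from UK chicken flocks, 2000–2006. Isolates were designated resistant at an ampicillin cutoff of 8 μg/ml. Enterobacteriaceae guidelines (BSAC, CLSI) were used as reference for the other agents.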

[36] = test system: Campylobacter jejuni; assay: Antibacterial activity against bla gene-positive and nitrocefin reaction-positive beta-lactamase harboring Campylobacter jejuni isolate P286 by NCCLS agar doubling dilution method; in short: as §2
[37] = test system: Campylobacter jejuni; assay: Antibacterial activity against bla gene-positive and nitrocefin reaction-positive beta-lactamase harboring Campylobacter jejuni isolate P338 by NCCLS agar doubling dilution method; in short: as §2
[38] = test system: Campylobacter jejuni; assay: Antibacterial activity against bla gene-negative and nitrocefin reaction-negative beta-lactamase harboring Campylobacter jejuni isolate P1962 by NCCLS agar doubling dilution method; in short: as §1
[39] = test system: Campylobacter coli; assay: Antibacterial activity against bla-positive and beta-lactamase-weakly positive Campylobacter coli isolate P1627 by NCCLS agar doubling dilution method; in short: as §2
[40] = test system: Campylobacter coli; assay: Antibacterial activity against Campylobacter coli assessed as resistant isolates by NCCLS agar doubling dilution method; in short: as §5
[41] = test system: Campylobacter coli; assay: Antibacterial activity against bla gene-positive and nitrocefin reaction-positive beta-lactamase harboring Campylobacter coli isolate P321 by NCCLS agar doubling dilution method; in short: as §1
[42] = test system: Campylobacter jejuni; assay: Antibacterial activity against bla gene-negative and nitrocefin reaction-negative beta-lactamase harboring Campylobacter jejuni isolate P835 by NCCLS agar doubling dilution method; in short: as §1
[43] = test system: Campylobacter jejuni; assay: Antibacterial activity against bla gene-positive and nitrocefin reaction-positive beta-lactamase harboring Campylobacter jejuni isolate P305 by NCCLS agar doubling dilution method; in short: as §2
[44] = test system: Campylobacter jejuni; assay: Antibacterial activity against bla gene-positive and nitrocefin reaction-negative beta-lactamase harboring Campylobacter jejuni isolate P1698 by NCCLS agar doubling dilution method; in short: as §1
[45] = test system: Campylobacter jejuni; assay: Antibacterial activity against bla gene-positive and nitrocefin reaction-positive beta-lactamase harboring Campylobacter jejuni isolate P285 by NCCLS agar doubling dilution method; in short: as §2
[46] = test system: Campylobacter jejuni; assay: Antibacterial activity against bla gene-negative and nitrocefin reaction-positive beta-lactamase harboring Campylobacter jejuni isolate P854 by NCCLS agar doubling dilution method; in short: as §1
[47] = test system: Campylobacter jejuni; assay: Antibacterial activity against Campylobacter jejuni isolate P270 harboring blaOXA-61::cat gene by NCCLS agar doubling dilution method
[48] = test system: Campylobacter coli; assay: Antibacterial activity against bla gene-positive and nitrocefin reaction-positive beta-lactamase harboring Campylobacter coli isolate P1826 by NCCLS agar doubling dilution method; in short: as §1
[49] = test system: Campylobacter jejuni; assay: Antibacterial activity against bla gene-negative and nitrocefin reaction-positive beta-lactamase harboring Campylobacter jejuni isolate P843 by NCCLS agar doubling dilution method; in short: as §1
[50] = test system: Campylobacter jejuni; assay: Antibacterial activity against bla gene-positive and nitrocefin reaction-negative beta-lactamase harboring Campylobacter jejuni isolate P1699 by NCCLS agar doubling dilution method; in short: as §1
[51] = test system: Campylobacter jejuni; assay: Antibacterial activity against bla gene-positive and nitrocefin reaction-positive beta-lactamase harboring Campylobacter jejuni isolate P1730 by NCCLS agar doubling dilution method; in short: as §2
[52] = test system: Campylobacter jejuni; assay: Antibacterial activity against bla gene-positive and nitrocefin reaction-positive beta-lactamase harboring Campylobacter jejuni isolate P790 by NCCLS agar doubling dilution method; in short: as §2
[53] = test system: Campylobacter jejuni; assay: Antibacterial activity against bla gene-positive and nitrocefin reaction-positive beta-lactamase harboring Campylobacter jejuni isolate P1618 by NCCLS agar doubling dilution method; in short: as §1

C[C@]1(Cn2ccnn2)[C@H](C(=O)O)N2C(=O)C[C@H]2S1(=O)=O [TAZOBACTAM]
32 µg/mL: MIC90 [4] | MIC [5] | MIC90 [6] | MIC [9] | MIC90 [14] | MIC [17] | MIC90 [27]
8 µg/mL: MIC [21]
> 16 µg/mL: MIC [3] | MIC [8] | MIC [15] | MIC [16] | MIC [18] | MIC [19] | MIC [20] | MIC [22] | MIC [23]
256 µg/mL: MIC [24]
> 8 µg/mL: MIC [13] | MIC [26]
4 µg/mL: MIC [10]
16 µg/mL: MIC [1] | MIC50 [4] | MIC [6] | MIC50 [6] | MIC [7] | MIC [11] | MIC [12] | MIC50 [14] | MIC [25] | MIC50 [27]
1 µg/mL: MIC (range minimum) [4]
< 8 µg/mL: MIC [2]

CC1(C)S[C@@H]2[C@H](NC(=O)[C@H](N)c3ccccc3)C(=O)N2[C@H]1C(=O)O [AMPICILLIN]
128 µg/mL: MIC [30] | MIC90 [6] | MIC90 [14] | MIC [41] | MIC [44] | MIC [46] | MIC [48]
2 µg/mL: MIC [31] | MIC [32] | MIC [38] | MIC [42]
0.5 µg/mL: MIC [47]
67.4%: Activity [40]
47.5%: Activity [35]
64 µg/mL: MIC [33] | MIC [34] | MIC50 [6] | MIC [36] | MIC [37] | MIC50 [14] | MIC [43] | MIC [45] | MIC [50] | MIC [51] | MIC [52] | MIC [53]
32 µg/mL: MIC [28] | MIC [39] | MIC [49]
4 µg/mL: MIC [29]
